Results reported in ChEMBL document CHEMBL1145471, “Small molecule regulators of autophagy identified by an image-based high-throughput screen” (Proc Natl Acad Sci U S A, 2007).
Active and inactive are the calls of the source. The calls are words filed in the database; no cut-off is given here.

Tests used:
H4 [1] = assay: Effect on FYVE-RFP+ vesicle intensity per cell in human H4 cells after 4 hrs relative to control; format: functional; design: concentration or dose not given beside the values
Summary of the method: (§1)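 H4 cells stably expressing FYVE-RFP (H4-FYVE), grown in DMEM with 10% FBS, penicillin/streptomycin and 2 mM L-glutamine at 37°C, 5% CO2, seeded in 96-well plates and exposed to compound. Fixed in 4% paraformaldehyde, nuclei stained with 3 μg/ml DAPI, FYVE-RFP+ vesicles quantified by high-throughput fluorescence microscopy against DMSO control. Triplicate wells, mean ± SD.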

H4 [2] = assay: Effect on FYVE-RFP+ vesicle intensity per cell in human H4 cells after 2 hrs relative to control; format: functional; design: concentration or dose not given beside the values; summary of the method: as §1
H4 [3] = assay: Increase in light chain 3-GFP+ autophagosome vesicle intensity per cell in human H4 cells at 7.2 uM after 24 hrs by high throughput fluorescence microscopy relative to control; format: functional
Summary of the method: (§2)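 H4 cells stably expressing LC3-GFP were grown in DMEM with 10% FBS and 2 mM L-glutamine at 37°C, 5% CO2. They were exposed to each compound for 24 h, with DMSO as negative and rapamycin as positive control. Cells were then fixed in 4% paraformaldehyde and stained with 3 μg/ml DAPI. High-throughput fluorescence imaging scored LC3-GFP spot number, size and intensity, expressed relative to DMSO. Mean ± SD of triplicates; experiments repeated three times.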

H4 [4] = assay: Increase in long-lived protein degradation in human H4 cells after 4 hrs relative to control; format: functional; design: concentration or dose not given beside the values
H4 [5] = assay: Increase in long-lived protein degradation in human H4 cells after 2 hrs relative to control; format: functional; design: concentration or dose not given beside the values
H4 [6] = assay: Increase in light chain 3-GFP+ autophagosome vesicle number per cell in human H4 cells at 7.2 uM after 24 hrs by high throughput fluorescence microscopy relative to control; format: functional; summary of the method: as §2
H4 [7] = assay: Induction of light chain 3-GFP level in human H4 cells at 7.2 uM after 24 hrs by high throughput fluorescence microscopy relative to control; format: functional
Summary of the method: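 H4 cells stably expressing LC3-GFP, grown in DMEM with 10% FBS, penicillin/streptomycin and 2 mM L-glutamine at 37°C, 5% CO2. Cells were seeded in 96-well plates and exposed to library compounds at 3–12 μM for 24 h, then fixed in 4% paraformaldehyde and stained with 3 μg/ml DAPI. LC3-GFP spot number, size and intensity were measured by high-throughput fluorescence microscopy and expressed relative to DMSO. Triplicates, mean ± SD.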

H4 [8] = assay: Increase in long-lived protein degradation in human H4 cells after 1 hr relative to control; format: functional; design: concentration or dose not given beside the values
H4 [9] = assay: Increase in light chain 3-GFP+ autophagosome vesicle area per cell in human H4 cells at 7.2 uM after 24 hrs by high throughput fluorescence microscopy relative to control; format: functional
Summary of the method: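 H4 cells stably expressing LC3-GFP, seeded in 96-well plates and exposed to compound for 24 h; screening concentrations were 3–12 μM, with rapamycin 0.22 μM and bafilomycin A1 0.40 μM. Cells fixed in 4% paraformaldehyde and stained with 3 μg/ml DAPI. Number, size and intensity of LC3-GFP spots measured by high-throughput fluorescence microscopy and expressed as percent of DMSO-treated wells. Rapamycin was the positive control. Triplicate wells, mean ± SD; experiments repeated three times.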

H4 [10] = assay: Effect on FYVE-RFP+ vesicle intensity per cell in human H4 cells after 8 hrs relative to control; format: functional; design: concentration or dose not given beside the values; summary of the method: as §1
H4 [11] = assay: Increase in long-lived protein degradation in human H4 cells after 24 hrs relative to control; format: functional; design: concentration or dose not given beside the values
H4 [12] = assay: Increase in light chain 3-GFP+ autophagosome vesicle intensity per cell in human H4 cells at 3.3 uM after 24 hrs by high throughput fluorescence microscopy relative to control; format: functional
Summary of the method: (§3)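 H4 cells stably expressing LC3-GFP, seeded in 96-well plates and exposed to compound for 24 h; fixed in 4% paraformaldehyde, nuclei stained with 3 μg/ml DAPI. Automated fluorescence microscopy scored number, size and intensity of LC3-GFP spots; values expressed relative to DMSO-treated wells, rapamycin positive control. Triplicate wells, mean ± SD; experiments repeated three times.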

H4 [13] = assay: Increase in light chain 3-GFP+ autophagosome vesicle number per cell in human H4 cells at 3.3 uM after 24 hrs by high throughput fluorescence microscopy relative to control; format: functional; summary of the method: as §3
H4 [14] = assay: Increase in light chain 3-GFP+ autophagosome vesicle area per cell in human H4 cells at 3.3 uM after 24 hrs by high throughput fluorescence microscopy relative to control; format: functional; summary of the method: as §3
H4 [15] = assay: Decrease in FYVE-RFP+ vesicle intensity per cell in human H4 cells after 8 hrs relative to control; format: functional; design: concentration or dose not given beside the values; summary of the method: as §1
H4 [16] = assay: Induction of light chain 3-GFP level in human H4 cells at 3.3 uM after 24 hrs by high throughput fluorescence microscopy relative to control; format: functional
Summary of the method: (§4)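 H4 cells stably expressing LC3-GFP, kept in DMEM/10% FBS at 37°C, 5% CO2, were seeded in 96-well plates and exposed to compound for 24 h. Cells were then fixed in 4% paraformaldehyde and stained with 3 μg/ml DAPI. Automated fluorescence microscopy scored the number, size and intensity of LC3-GFP spots. Values are percent of DMSO wells, in triplicate, mean ± SD. Rapamycin served as positive control.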

H4 [17] = assay: Decrease in FYVE-RFP+ vesicle intensity per cell in human H4 cells after 2 hrs relative to control; format: functional; design: concentration or dose not given beside the values; summary of the method: as §1
H4 [18] = assay: Decrease in FYVE-RFP+ vesicle intensity per cell in human H4 cells after 4 hrs relative to control; format: functional; design: concentration or dose not given beside the values; summary of the method: as §1
H4 [19] = assay: Reduction of poly(Q) level in human H4 cells expressing EGFP-Q79-HA after 24 hrs; format: functional, cell-based
Summary of the method: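 H4 cells were transiently transfected with an EGFP-Q79-HA expression vector. The medium was replaced 6 h after transfection and compounds were added. Poly(Q) was detected with anti-HA antibody.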

H4 [20] = assay: Induction of light chain 3-GFP level in human H4 cells at 5.3 uM after 24 hrs by high throughput fluorescence microscopy relative to control; format: functional; summary of the method: as §4
H4 [21] = assay: Increase in light chain 3-GFP+ autophagosome vesicle intensity per cell in human H4 cells at 5.3 uM after 24 hrs by high throughput fluorescence microscopy relative to control; format: functional; summary of the method: as §3
H4 [22] = assay: Increase in light chain 3-GFP+ autophagosome vesicle area per cell in human H4 cells at 5.3 uM after 24 hrs by high throughput fluorescence microscopy relative to control; format: functional; summary of the method: as §3
H4 [23] = assay: Increase in FYVE-RFP+ vesicle intensity per cell in human H4 cells after 4 hrs relative to control; format: functional; design: concentration or dose not given beside the values; summary of the method: as §1
H4 [24] = assay: Increase in FYVE-RFP+ vesicle intensity per cell in human H4 cells after 8 hrs relative to control; format: functional; design: concentration or dose not given beside the values; summary of the method: as §1
[25] = target: Serine/threonine-protein kinase mTOR (Homo sapiens, UniProt P42345); assay: Effect on mTOR phosphorylation in human H4 cells at 5.3 uM after 4 hrs; format: cell-based
Summary of the method: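 H4 cells exposed to compound for 4 h. Lysates analysed by Western blot with anti-phospho and anti-total mTOR antibodies, with actin as loading control. Rapamycin served as reference.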

H4 [26] = assay: Increase in FYVE-RFP+ vesicle intensity per cell in human H4 cells after 2 hrs relative to control; format: functional; design: concentration or dose not given beside the values; summary of the method: as §1
H4 [27] = assay: Increase in light chain 3-GFP+ autophagosome vesicle number per cell in human H4 cells at 5.3 uM after 24 hrs by high throughput fluorescence microscopy relative to control; format: functional; summary of the method: as §4
H4 [28] = assay: Increase in ratio of light chain 3 subunit 2 to light chain 3 subunit 1 in human H4 cells at 5.3 uM after 4 hrs by Western blot; format: functional, cell-based
Summary of the method: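 H4 cells were treated with each compound for 4 h, then lysed. Lysates were immunoblotted with anti-LC3 antibody, with actin as loading control. LC3II and LC3I bands were compared as an LC3II/LC3I ratio.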

Work on `COC(=O)c1c(C)[nH]c(C)c1C(=O)c1ccccc1Cc1ccccc1` yielded an Activity (H4 [1]) of 78.17%, an Activity (H4 [2]) of 99.43% and an Activity (H4 [3]) of 200.83%. For the same compound, the Activity (H4 [4]) was 97.03%, the Activity (H4 [5]) was 111.04% and the Activity (H4 [6]) was 161.73%. For the same compound, the Activity (H4 [7]) was 132.45%, the Activity (H4 [8]) was 101.34% and the Activity (H4 [9]) was 18010%. The Activity (H4 [10]) was 87.62% and the Activity (H4 [11]) was 90.97%.
With `COc1cc2c3cc1Oc1c(OC)c(OC)cc4c1[C@@H](Cc1ccc(OC(=O)c5ccc([N+](=O)[O-])cc5)c(c1)Oc1ccc(cc1)C[C@@H]3N(C)CC2)N(C)CC4` [E6 BERBAMINE] the Activity (H4 [12]) was 2447.47%, the Activity (H4 [13]) was 389.35% and the Activity (H4 [4]) was 96.53%. It also gave an Activity (H4 [14]) of 693.82%, an Activity (H4 [5]) of 91.62% and an Activity (H4 [15]) of 58.69%. For the same compound, the Activity (H4 [16]) was 131.16%, the Activity (H4 [17]) was 59.73% and the Activity (H4 [8]) was 100.96%. It also gave an Activity (H4 [18]) of 54.54% and an Activity (H4 [11]) of 93.45%.
With `O=C1NCN(c2ccccc2)C12CCN(CCCC(c1ccc(F)cc1)c1ccc(F)cc1)CC2` [FLUSPIRILENE] the Activity (H4 [19]) was “Dose-dependent effect”, the Activity (H4 [20]) was 143.3% and the Activity (H4 [21]) was 1593.16%. It also gave an Activity (H4 [22]) of 532.51%, an Activity (H4 [4]) of 144.79% and an Activity (H4 [5]) of 143.17%. The Activity (H4 [23]) was 142.15%, the Activity (H4 [24]) was 108.53% and the Activity [25] was “inactive”. The Activity (H4 [26]) was 224.98%, the Activity (H4 [8]) was 93.82% and the Activity (H4 [27]) was 309.6%. The Activity (H4 [11]) was 145.5% and the Activity (H4 [28]) was “Active”.
